One data set deals with T1, Cytochrome P450 1A2 (Homo sapiens, UniProt P05177).
T1 sequence (P05177 whole entry): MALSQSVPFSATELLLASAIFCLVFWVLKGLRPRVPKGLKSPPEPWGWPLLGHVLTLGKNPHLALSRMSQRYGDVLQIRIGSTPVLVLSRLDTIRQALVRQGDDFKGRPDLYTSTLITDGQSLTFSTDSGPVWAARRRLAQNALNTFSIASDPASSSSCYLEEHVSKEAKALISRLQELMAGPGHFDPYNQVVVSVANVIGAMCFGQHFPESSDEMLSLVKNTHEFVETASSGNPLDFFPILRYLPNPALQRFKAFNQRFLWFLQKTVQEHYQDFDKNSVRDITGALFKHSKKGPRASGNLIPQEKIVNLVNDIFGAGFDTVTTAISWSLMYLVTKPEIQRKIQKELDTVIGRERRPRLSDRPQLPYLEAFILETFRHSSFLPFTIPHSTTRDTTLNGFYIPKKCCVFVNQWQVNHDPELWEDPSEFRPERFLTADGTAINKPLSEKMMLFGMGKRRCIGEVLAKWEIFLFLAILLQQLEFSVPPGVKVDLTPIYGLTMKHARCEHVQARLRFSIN
Kind of data set: Inhibition of CYP1A2 (unknown origin). The format is ADME.

The nature of data set [1]: Toxicity in Sprague-Dawley rat administered orally once daily for 2 weeks. The format is organism-based. As to conditions: in vivo, po. In a few lines: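 Male Sprague Dawley rats, 6 weeks old (5 per group), were dosed orally once daily for 2 weeks at 100 or 1000 mg/kg as a suspension in 0.5% methylcellulose; controls received vehicle. Readouts: clinical observations, body weight, food consumption, ophthalmoscopy in week 2, and terminal necropsy, hematology, clinical chemistry, organ weights and histopathology. Plasma levels were measured 24 h post-dose on days 1, 5 and 10.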

The test system of another data set is Mus musculus. Kind of data set: Ex vivo inhibition of SCD1 in C57BL/6J mouse liver assessed as residual activity at 10 mg/kg, po treated for 24 hrs followed by incubation with [14C]stearoyl-CoA substrate for 10 mins by TLC assay relative to control. The format is functional. In a few lines: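 Male 6-week-old C57BL/6J mice dosed orally as a suspension in 0.5% methylcellulose. Liver or eyelid was taken 6 or 24 h later and homogenized in 100 mM Tris-HCl pH 7.4 with 0.25 M sucrose. S9 was obtained at 10,000 × g, 4 °C. S9 was incubated with [14C]stearoyl-CoA, NADH, MgCl2 and cytochrome b5 at room temperature, 10 min for liver and 30 min for eyelid. Lipids were saponified and run on AgNO3 TLC to quantify stearate and oleate. Result is % of vehicle control.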

Data set [2] is described as follows: AUC (0 to infinity) in C57BL/6J mouse at 10 mg/kg, po. As to conditions: in vivo. Also noted: dose 10 mg/kg, time infinity, route oral. Type of data set: ADME, organism-based.
Another data set deals with T2, Stearoyl-CoA desaturase (Homo sapiens, UniProt O00767).
T2 sequence (O00767 whole entry): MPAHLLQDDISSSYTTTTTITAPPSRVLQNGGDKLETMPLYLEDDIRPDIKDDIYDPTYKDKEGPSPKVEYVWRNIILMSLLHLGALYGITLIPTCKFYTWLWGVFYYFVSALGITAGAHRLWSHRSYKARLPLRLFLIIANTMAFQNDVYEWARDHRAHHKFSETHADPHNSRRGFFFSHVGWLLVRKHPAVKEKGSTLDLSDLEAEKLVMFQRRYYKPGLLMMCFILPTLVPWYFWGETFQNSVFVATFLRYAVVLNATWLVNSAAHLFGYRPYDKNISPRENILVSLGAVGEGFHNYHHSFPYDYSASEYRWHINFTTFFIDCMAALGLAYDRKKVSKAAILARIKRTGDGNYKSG
Kind of data set: Inhibition of recombinant human SCD1 expressed in baculovirus expression system assessed as reduction in [3H]H2O production using stearoyl [9,10-3H]CoA as substrate in presence of NADH incubated for 30 mins by scintillation counting method. In a few lines: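 Desaturation of [9,10-3H]stearoyl-CoA measured as released [3H]H2O. Water was separated from charcoal-adsorbed substrate by filtration and counted by scintillation. Remaining activity = (compound − background)/(control − background). DMSO wells served as control and pre-stopped wells as background. IC50 was interpolated from the two points bracketing 50%.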

The nature of data set [3]: Metabolic stability in rat liver S9 fraction after 1 hr. The format is ADME, subcellular. To be noted: read-out: Stability.
Data set [4] can be described thus: Cmax in C57BL/6J mouse at 10 mg/kg, po. The format is ADME, organism-based. To be noted: in vivo. Also noted: dose 10 mg/kg, route oral. A digest of the protocol:
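Two male C57BL/6J mice per route, 10 mg/kg po and 1 mg/kg iv. Plasma concentration–time profiles gave Cmax, tmax, terminal half-life and AUC0-inf. Bioavailability was derived from the po and iv data.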

Where only a bound is given, the exact number is not on record here.

The term IC50 denotes the concentration that gives 50% inhibition. A word on the NOAEL: it is the highest tested level that showed no adverse finding. Broadly, the AUC(0-inf) is total exposure, with the tail of the curve extrapolated. As usually defined, the Cmax is the maximum level reached in the sampled fluid or tissue. For the compound `CCCCc1ccccc1NCc1ccc(C(=O)Nc2nc(CC(=O)O)cs2)s1`, the IC50 against Cytochrome P450 1A2 was over 50000 nM; on Stearoyl-CoA desaturase, 8.8 nM. The same compound displayed an NOAEL at 336 h in data set [1] of 100 mg/kg. The Activity in the data set on Mus musculus is 11%. The compound also yielded an AUC(0-inf) in data set [2] of 10.2 µM·h. Besides, the remaining at 1 h in data set [3] was 87%. Besides, in data set [4], the Cmax was determined as 1700 nM.
